From ChEMBL document CHEMBL1155359 (Bioorg Med Chem Lett, 2009) come the findings set out here.

Data set [1] has as its system Cavia porcellus. The data set is described as follows: Cardiovascular toxicity in iv dosed Hartley guinea pig QTc prolongation after 30 mins by ECG. It counts as organism-based. The conditions noted are these: in vivo, 0.5 h. An outline of the steps:
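Guinea pig in vivo QTc test; potency is reported as the minimum effective dose (MED) in mg/kg.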

The subject of data set [2] is Cavia porcellus. The data set is described as follows: Cardiovascular toxicity in Hartley guinea pig assessed as QTc prolongation at 100 mg/kg, iv after 30 mins by ECG. Also on record: dose 100 mg/kg, route intravenous. Particulars: in vivo, 0.5 h; call rule not given here. It counts as organism-based.
For data set [3], the system named is Cavia porcellus. The data set is described as follows: Antihistamine activity in iv dosed Hartley guinea pig assessed as inhibition of histamine-induced bronchoconstriction pretreated before histamine challenge. It counts as functional. An outline of the steps:
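Guinea pig in vivo antihistamine test; potency is reported as an ED50 in mg/kg.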

A further data set addresses Histamine H1 receptor (Homo sapiens, UniProt P35367). The data set is described as follows: Displacement of [3H]pyrilamine from human recombinant histamine H1 receptor expressed in CHO cell by Betaplate scintillation counting. The format is cell-based.
A further data set has as its target hERG (KCNH2) (Homo sapiens, UniProt Q12809). The data set is described as follows: (§1) Inhibition of human ERG in L929 cells at 10 uM by whole cell patch-clamp assay. The conditions noted are these: human.
Data set [4] has as its target T1, Voltage-gated inwardly rectifying potassium channel KCNH2 (Homo sapiens, UniProt Q12809). The data set is described as §1.
In data set [5] the test system is Cavia porcellus. The data set is described as follows: Cardiovascular toxicity in Hartley guinea pig assessed as QTc prolongation at 50 mg/kg, iv after 30 mins by ECG. The format is organism-based. Also on record: dose 50 mg/kg, route intravenous. The conditions noted are these: in vivo, 0.5 h.
Data set [6] has as its target T1, Voltage-gated inwardly rectifying potassium channel KCNH2. The data set is described as follows: Inhibition of human ERG in L929 cells by whole cell patch-clamp assay. On the technique in general: Patch clamp records ionic current or voltage across a cell membrane.
Setting [7] is: L929 cells expressing human ERG.

By ED50 is commonly meant the dose that gives a 50% effect, or the effect in half of the subjects. One may read the Ki as a measure of affinity in units of concentration, obtained from inhibition or displacement. As usually defined, the inhibition is the share of the control response that was lost under treatment. A word on the IC50: it is the midpoint of a concentration-inhibition curve. A low value points to greater potency.

Sequence of hERG (KCNH2) (Q12809 whole entry): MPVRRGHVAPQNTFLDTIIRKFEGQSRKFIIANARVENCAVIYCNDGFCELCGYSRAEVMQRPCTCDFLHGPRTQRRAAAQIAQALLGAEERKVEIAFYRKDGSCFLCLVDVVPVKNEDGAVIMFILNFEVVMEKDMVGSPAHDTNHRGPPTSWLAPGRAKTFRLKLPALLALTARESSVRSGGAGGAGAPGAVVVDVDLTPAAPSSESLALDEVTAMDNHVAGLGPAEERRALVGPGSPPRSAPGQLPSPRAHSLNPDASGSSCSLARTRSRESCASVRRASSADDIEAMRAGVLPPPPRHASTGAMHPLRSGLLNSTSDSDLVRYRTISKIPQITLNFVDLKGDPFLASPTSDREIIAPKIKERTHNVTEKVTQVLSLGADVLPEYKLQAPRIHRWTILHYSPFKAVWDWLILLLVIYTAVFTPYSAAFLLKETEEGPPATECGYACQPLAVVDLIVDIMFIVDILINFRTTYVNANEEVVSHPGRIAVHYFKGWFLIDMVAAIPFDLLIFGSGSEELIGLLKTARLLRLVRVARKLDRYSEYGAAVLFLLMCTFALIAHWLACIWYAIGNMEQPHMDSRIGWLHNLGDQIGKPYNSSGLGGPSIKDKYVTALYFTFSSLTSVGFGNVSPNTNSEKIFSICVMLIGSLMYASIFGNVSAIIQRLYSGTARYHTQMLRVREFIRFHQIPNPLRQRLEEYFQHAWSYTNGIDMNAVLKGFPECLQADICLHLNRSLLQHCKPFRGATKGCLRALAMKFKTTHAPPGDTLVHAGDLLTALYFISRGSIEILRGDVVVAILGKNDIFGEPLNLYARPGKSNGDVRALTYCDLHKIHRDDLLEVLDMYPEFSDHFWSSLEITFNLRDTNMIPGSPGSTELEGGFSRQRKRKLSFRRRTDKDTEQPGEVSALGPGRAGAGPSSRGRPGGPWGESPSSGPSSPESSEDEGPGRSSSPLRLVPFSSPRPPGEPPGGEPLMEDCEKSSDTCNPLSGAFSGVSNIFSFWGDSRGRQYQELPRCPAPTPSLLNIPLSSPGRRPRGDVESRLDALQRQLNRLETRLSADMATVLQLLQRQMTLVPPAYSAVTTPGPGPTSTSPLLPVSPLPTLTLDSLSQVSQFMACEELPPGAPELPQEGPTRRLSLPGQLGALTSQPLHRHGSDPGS
Sequence of Histamine H1 receptor (P35367 whole entry): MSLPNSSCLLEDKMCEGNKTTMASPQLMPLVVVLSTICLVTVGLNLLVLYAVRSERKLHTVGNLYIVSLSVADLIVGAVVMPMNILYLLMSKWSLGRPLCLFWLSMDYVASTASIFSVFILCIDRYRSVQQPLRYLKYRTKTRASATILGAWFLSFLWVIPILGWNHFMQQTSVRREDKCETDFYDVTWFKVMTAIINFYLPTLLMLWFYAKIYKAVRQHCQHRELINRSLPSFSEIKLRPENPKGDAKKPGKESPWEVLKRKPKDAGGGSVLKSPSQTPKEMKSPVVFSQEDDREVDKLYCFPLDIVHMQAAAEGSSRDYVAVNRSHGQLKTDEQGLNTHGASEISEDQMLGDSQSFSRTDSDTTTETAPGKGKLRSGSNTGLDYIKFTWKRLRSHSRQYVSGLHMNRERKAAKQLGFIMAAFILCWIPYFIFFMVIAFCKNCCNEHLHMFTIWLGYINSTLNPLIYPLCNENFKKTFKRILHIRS
T1 sequence (Q12809 whole entry): as the sequence (Q12809 whole entry) above

Turning to `CC(C)(C(=O)O)c1ccc(C(O)CCCN2CCC(C(O)(c3ccccc3)c3ccccc3)CC2)cc1` (racemic) [FEXOFENADINE], the MED result was “Not Active” with Cavia porcellus [1] and more than 100 mg/kg with Cavia porcellus [2]. The median effective dose (ED50) in the data set on Cavia porcellus [3] turned out to be 0.08 mg/kg.

Take `Cc1ccc(CCCCN2CCC(C(O)(c3ccccc3)c3ccccc3)CC2)cc1`: at Histamine H1 receptor (read-out: Ki), the inhibitory constant (Ki) was determined as 0.039 µM. The same molecule had an MED in the data set with Cavia porcellus [1] of 0.1 mg/kg. The ED50 with Cavia porcellus [3] is 0.9 mg/kg.

`Cc1ccc(CCCCC2CCC(C(O)(c3ccccc3)c3ccccc3)CC2)cc1` (stereo not given) displayed an inhibition at 10 µM against hERG (KCNH2) (setting [7]) of 35%. For the same molecule, the Ki entry at Histamine H1 receptor (cho) is “Not Active”.

`CC(C)(C)c1ccc(C(O)CCCN2CCC(C(O)(c3ccccc3)c3ccccc3)CC2)cc1` (racemic) [TERFENADINE] had an MED in the data set on Cavia porcellus [1] of 0.03 mg/kg. Moreover, in the data set with Cavia porcellus [3], the ED50 was determined as 0.8 mg/kg.

Consider `Cc1ccc(CCCN2CCC(C(O)(c3ccccc3)c3ccccc3)CC2)cc1`, for which, at Histamine H1 receptor (read-out: Ki), the inhibition constant Ki turned out to be 0.155 µM.

The molecule `CC1CCC(CCCCN2CCC(C(O)(c3ccccc3)c3ccccc3)CC2)CC1` (stereo not given) came in with an inhibition at 10 µM against hERG (KCNH2) (setting [7]) of 85%. For the same molecule, the inhibitory constant (Ki) at Histamine H1 receptor (read-out: Ki) was 0.061 µM.

`COC(=O)c1ccc(CCCCN2CCC(C(O)(c3ccccc3)c3ccccc3)CC2)cc1` yielded an inhibition at 10 µM against hERG (KCNH2) (setting [7]) of 100%. Further, the inhibitory constant (Ki) at Histamine H1 receptor (read-out: Ki) turned out to be 0.02 µM.

In turn, `Cc1ccc(CCCCN2CCC(CO)CC2)cc1` had an inhibition at 10 µM on hERG (KCNH2) (setting [7]) of 54%. Also, on Histamine H1 receptor (cho), the Ki entry is reported as “Not Active”.

In the case of `Cc1ccc(CCCCN2CCC(C(O)c3ccccc3)CC2)cc1` (stereo not given), 10 µM produced 97% inhibition against hERG (KCNH2) (setting [7]). Besides, on Histamine H1 receptor (read-out: Ki), the Ki was found to be 0.121 µM.

The molecule `Cc1ccc(CN2CCC(C(O)(c3ccccc3)c3ccccc3)CC2)cc1` had an inhibition at 10 µM at hERG (KCNH2) (setting [7]) of 100%. In addition, the Ki on Histamine H1 receptor (read-out: Ki) turned out to be 0.016 µM.

`Cc1ccc(CCN2CCC(C(O)(c3ccccc3)c3ccccc3)CC2)cc1` registered an inhibition at 10 µM on hERG (KCNH2) (setting [7]) of 100%. For the same molecule, the Ki on Histamine H1 receptor (read-out: Ki) is 0.064 µM.

For the molecule `O=C(O)c1ccc(CCCCN2CCC(C(O)(c3ccccc3)c3ccccc3)CC2)cc1`, the concentration for half-maximal inhibition (IC50) in data set [4] and in data set [6] was 11 µM throughout. This molecule had an inhibition at 10 µM at hERG (KCNH2) (l929) of 56%. Further, the Ki at Histamine H1 receptor (read-out: Ki) stood at 0.203 µM. In addition, the MED entry with Cavia porcellus [1] is “Not Active”; in the data set with Cavia porcellus [5], more than 50 mg/kg. For the same molecule, in the data set with Cavia porcellus [3], the 50% effective dose (ED50) is 0.1 mg/kg.

In the case of `OC(c1ccccc1)(c1ccccc1)C1CCNCC1` [AZACYCLONOL], the inhibition constant Ki on Histamine H1 receptor (read-out: Ki) turned out to be 0.659 µM.

Regarding `Cc1ccc(CCCCN2CCCCC2)cc1`, on hERG (KCNH2) (setting [7]), testing at 10 µM gave an inhibition of 71%. The Ki at Histamine H1 receptor (read-out: Ki) was 3.2 µM.

Regarding `Cc1ccc(CCCC(=O)N2CCC(C(O)(c3ccccc3)c3ccccc3)CC2)cc1`, the inhibition at 10 µM at hERG (KCNH2) (setting [7]) came out at 11%. The Ki entry on Histamine H1 receptor (cho) is listed as “Not Active”.
